Results published in ChEMBL document CHEMBL1128226, “Phosphinyl acid-based bisubstrate analog inhibitors of Ras farnesyl protein transferase” (J Med Chem, 1995).

Legend:
[1] = biological target: Geranylgeranyl transferase type I (Homo sapiens, UniProt P49354+P53609); test: Inhibition of Geranylgeranyl transferase type I from porcine brain tissue; design: species or system Sus scrofa; conditions: target entry is the homologue from another species; read-out: I50
Outline: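 Porcine brain GGT-I, partially purified; substrates 12 μM bacterially expressed p21 rasCVLL and 0.5 μM [3H]GGPP (19.3 Ci/mmol), with 10 mM DTT, 5 mM MgCl2, 5 μM ZnCl2, 100 mM HEPES pH 7.4. Incubated 1 h at 37 °C. Protein precipitated with SDS/TCA, filtered, radioactivity counted. Triplicates, SEM reported; IC50 determined.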

[2] = biological target: T1, Protein farnesyltransferase (Homo sapiens, UniProt P49354+P49356); test: Inhibition of Ras Farnesyltransferase enzyme from pig brain; design: species or system Sus scrofa; conditions: target entry is the homologue from another species; read-out: I50
Outline: (§1)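 Pig brain FPT purified about 2000-fold over crude cytosol. Reaction contains 1 μM [3H]FPP, 7 μM recombinant p21 H-Ras (E. coli, partially purified), 25 mM MgCl2, 10 mM DTT and 100 mM HEPES 7.4, with inhibitor usually 360 to 0.02 μM. Run 1 h at 37 °C, then SDS/TCA precipitation, filtration and scintillation counting. Triplicate points; IC50 from % control vs log concentration; each compound tested at least twice.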

[3] = biological target: T1, Protein farnesyltransferase; test: Inhibition of Ras Farnesyltransferase from pig brain; design: species or system Sus scrofa; conditions: target entry is the homologue from another species; read-out: I50; outline: as §1
[4] = test system: Geranylgeranyl transferase type I (Sus scrofa); test: Inhibition of Geranylgeranyl transferase type I from porcine brain tissue; 'a' indicates prodrug
[5] = biological target: T1, Protein farnesyltransferase; test: Inhibition of Ras Farnesyltransferase obtained from pig brain; 'a' indicates prodrug; design: species or system Sus scrofa; conditions: target entry is the homologue from another species; outline: as §1

Row | Structure (SMILES) | IC50 [1] [µM] | IC50 [2] [µM] | IC50 [3] [µM] | I50 [4] | I50 [5]
1 | CC(C)=CCC/C(C)=C/CC/C(C)=C/CP(=O)(O)OCC(=O)N[C@H](C(=O)N[C@@H](CC(C)C)C(=O)N[C@@H](CO)C(=O)O)C(C)C | 59 | 0.06 |  |  | 
2 | CSCC[C@H](NC(=O)[C@@H](NC(=O)[C@@H](NC(=O)COP(=O)(O)C/C=C(\C)CC/C=C(\C)CCC=C(C)C)C(C)C)C(C)C)C(=O)O | 10 | 0.0062 |  |  | 

Next, values leading:

Row | IC50 [1] [µM] | IC50 [2] [µM] | IC50 [3] [µM] | I50 [4] | I50 [5] | Structure (SMILES)
3 | 21 |  | 0.006 |  |  | CSCC[C@H](NC(=O)[C@@H](NC(=O)[C@@H](NC(=O)CCP(=O)(O)C/C=C(\C)CC/C=C(\C)CCC=C(C)C)C(C)C)C(C)C)C(=O)O
4 |  |  |  | Prepared and evaluated as prodrugs | Prepared and evaluated as prodrugs | COC(=O)[C@H](CCSC)NC(=O)[C@@H](NC(=O)[C@@H](NC(=O)CCP(=O)(O)C/C=C(\C)CC/C=C(\C)CCC=C(C)C)C(C)C)C(C)C
5 |  |  |  | Prepared and evaluated as prodrugs | Prepared and evaluated as prodrugs | COC(=O)[C@H](CCSC)NC(=O)[C@@H](NC(=O)[C@@H](NC(=O)COP(=O)(O)C/C=C(\C)CC/C=C(\C)CCC=C(C)C)C(C)C)C(C)C
